Values after ≈ are worked out from the molar mass of the structure shown.
How the values were obtained:
[1] = Water solubility, shake flask method, 0.1 M phosphate buffer pH 6.8; assay type: physicochemical; conditions: 37 °C, pH 6.8, aqueous buffer, thermodynamic from solid
[2] = tested on: HepG2, HT‐29, Caco‐2 and EA.hy926; assay: Antiproliferative activity, MTT and SRB assays taken together; assay type: cell-based
EA.hy926 [3] = assay: Cytotoxicity, mitochondrial activity; assay type: cell-based; conditions: Homo sapiens, EA.hy 926, 72 h, read-out: IC50 MTT
How it was run: (§1)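 Seeded at 20000 cells/well in DMEM and grown 24 h at 37 °C, 10% CO2. Medium was then replaced with serum-free medium holding test compound (25 mM DMSO stock) at various concentrations for 72 h, in triplicate; doxorubicin was the positive control. MTT (5 mg/mL stock in PBS) added for 2 h, formazan dissolved in DMSO, A570. IC50 derived from % surviving cells, reported as mean ± SD combined with SRB data.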

Caco‐2 [4] = assay: Cell growth inhibition, protein content; assay type: cell-based; conditions: Homo sapiens, Caco-2, 72 h, read-out: IC50 SRB
How it was run: (§2)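 Cell lines from ATCC, grown in DMEM+glutamax with 1% NEAA, 1% P/S and 10% FBS at 37 °C, 10% CO2. Seeded at 20000 cells/well for 24 h, then exposed to test compound (25 mM DMSO stock) for three days. Fixed with cold TCA for 1 h at 4 °C, stained 30 min with 0.4% SRB in 1% acetic acid, dissolved in 10 mM Tris, A490. Triplicate; IC50 given as mean ± SD combined with MTT data (n ≥ 3).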

[5] = Chemical antioxidant capacity, FRAP assay
HT‐29 [6] = assay: Cell growth inhibition, protein content; assay type: cell-based; conditions: Homo sapiens, HT-29, 72 h, read-out: IC50 SRB
How it was run: as §2

EA.hy926 [7] = assay: Intracellular ROS assay; assay type: cell-based; conditions: Homo sapiens, EA.hy 926, read-out: Intracellular ROS, percentage compared to the untreated control cells (ROS/SRB)
How it was run: (§3)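 Cells seeded at 20000/well and grown 24 h at 37 °C, 10% CO2, then treated with test compound at 10 and 1 μM in serum-free medium. NAC and doxorubicin served as controls. After a PBS wash, cells were loaded with 20 μM DCFH-DA for 30 min, washed, and held 1 h in phenol red-free DMEM. Fluorescence read at ex 485/em 535 nm and normalized to SRB in the same well. Reported as % of untreated control, n ≥ 3, two-tailed t-test with unequal variances.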

HT‐29 [8] = assay: Intracellular ROS assay; assay type: cell-based; conditions: Homo sapiens, HT-29, read-out: Intracellular ROS, percentage compared to the untreated control cells (ROS/SRB)
How it was run: as §3

EA.hy926 [9] = assay: Cell growth inhibition, protein content; assay type: cell-based; conditions: Homo sapiens, EA.hy 926, 72 h, read-out: IC50 SRB
How it was run: as §2

HepG2 [10] = assay: Intracellular ROS assay; assay type: cell-based
How it was run: as §3

Caco‐2 [11] = assay: Cytotoxicity, mitochondrial activity; assay type: cell-based; conditions: Homo sapiens, Caco-2, 72 h, read-out: IC50 MTT
How it was run: as §1

HepG2 [12] = assay: Cytotoxicity, mitochondrial activity; assay type: cell-based; conditions: Homo sapiens, HepG2, 72 h, read-out: IC50 MTT
How it was run: as §1

HepG2 [13] = assay: Cell growth inhibition, protein content; assay type: cell-based; conditions: Homo sapiens, HepG2, 72 h, read-out: IC50 SRB
How it was run: as §2

Caco‐2 [14] = assay: Intracellular ROS assay; assay type: cell-based; conditions: Homo sapiens, Caco-2, read-out: Intracellular ROS, percentage compared to the untreated control cells (ROS/SRB)
How it was run: as §3

HT‐29 [15] = assay: Cytotoxicity, mitochondrial activity; assay type: cell-based; conditions: Homo sapiens, HT-29, 72 h, read-out: IC50 MTT
How it was run: as §1

[16] = Homo sapiens, HepG2, read-out: Intracellular ROS, percentage compared to the untreated control cells (ROS/SRB)

solubility at 90 min [1]: 9 ± 0.6 µM (≈ 2.91 µg/mL) | solubility at 24 h [1]: 12.8 ± 1.1 µM (≈ 4.14 µg/mL) | IC50 (Caco‐2 [4]): 12 ± 0.7 µM | IC50 (HepG2 [13]): 9.8 ± 0.6 µM
Structure (SMILES): COc1cc(/C=C/C(=O)/C=C(O)/C=C/c2ccncc2)ccc1O [3 c, (1E,4Z,6E)‐5‐Hydroxy‐1‐(4‐hydroxy‐3‐methoxyphenyl)‐7‐(pyridin‐4‐yl)hepta‐1,4,6‐triene‐3‐one]
antiproliferative activity / cell growth inhibition in words [2]: comparable activity to the commercial doxorubicin drug | IC50 (EA.hy926 [3]): 6.1 ± 0.1 µM | FRAP (Trolox equivalent per μM) [5]: 0.56 Trolox equivalent per μM | FRAP (curcumin equivalent per μM) [5]: 0.54 curcumin equivalent per μM | antioxidant activity in words, FRAP [5]: comparable to ascorbic acid | IC50 (HT‐29 [6]): 48.8 ± 1.8 µM | activity at 1 µM (EA.hy926 [7]): 100 ± 6.9% | activity at 10 µM (EA.hy926 [7]): 95.7 ± 3.5% | activity at 1 µM (HT‐29 [8]): 93.4 ± 6.4% | activity at 10 µM (HT‐29 [8]): 99.8 ± 11.4% | IC50 (EA.hy926 [9]): 3.7 ± 0.2 µM | change of intracellular ROS in words (HepG2 [10]; HepG2, vs untreated control, 10 and 1 μM): significantly increased ROS production | activity at 1 µM (HepG2 [10]; [16]): 104 ± 13.1% | activity at 10 µM (HepG2 [10]; [16]): 128 ± 4.4% | IC50 (Caco‐2 [11]): 7.1 ± 0.4 µM | IC50 (HepG2 [12]): 3.2 ± 0.8 µM | activity at 1 µM (Caco‐2 [14]): 89.8 ± 3.6% | activity at 10 µM (Caco‐2 [14]): 99.7 ± 1% | IC50 (HT‐29 [15]): 4.9 ± 0.3 µM

Source: article PMC6392825 (ChemistryOpen, 2019)
